One series concerns HEK293T. Nature of the series: Inhibition of human c-YFP fused CB1R/n-YFP fused 5HT2A receptor heterodimer formation transfected in human HEK293T cells at 4 uM incubated for 4 hrs by BIFC assay. In kind it is cell-based. A digest of the protocol:
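HEK-293T cells were cotransfected 48 h with 5HT2AR-cYFP and CB1R-nYFP (4 μg cDNA each, polyethylenimine), then treated with 4 μM peptide or vehicle for 4 h at 37 °C. Reconstituted YFP Venus was read on 20 μg protein at 530 nm emission with 400 nm excitation, minus the fluorescence of non-expressing cells. Mean ± SEM, n = 10–30.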

For series [1], the system named is Mus musculus. The experiment in a line: Analgesic activity in mouse assessed as pain response at 20 mg/kg, iv pretreated with compound for 30 mins followed by THP addition and measured after 60 mins by hot plate test. As to conditions: time 90.0 min. It counts as functional, organism-based. The method, boiled down: (§1)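 Mice got peptide or vehicle IV (20 mg/kg) or orally by gavage (5, 10, 20 mg/kg) 30 min before IP THC 10 mg/kg (vehicle 5% ethanol, 5% Cremophor-EL, 90% saline). Latency to jump on a 52 ± 0.5 °C hot plate was read 60 min after THC, with a 240 s cutoff. Mean ± SEM, n = 10–12 (IV) or 5–8 (oral); Fisher LSD.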

The subject of another series is BEND3. The experiment in a line: Induction of BBB translocation in mouse BEND3 cells measured after 24 hrs by fluorescence analysis. In kind it is functional, cell-based. A digest of the protocol: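 5(6)-Carboxyfluorescein-labeled peptides were applied to a transwell BBB model of bEnd.3 cells. Translocation (%) was measured as fluorescence in the basolateral chamber after 24 h, with a trans-BBB peptide as positive control. Barrier integrity was checked afterward by FD4 dextran permeability. Mean ± SEM, n = 3–6, independent cultures on different days.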

Series [2] concerns Mus musculus. Nature of the series: Protection against THP-induced amnesic effect in mouse assessed as reduction in memory impairment at 20 mg/kg, iv pretreated for 30 mins followed by THP addition. It counts as functional, organism-based. The method, boiled down: (§2)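 V-maze novel object recognition. Day 1 was 9 min habituation. Day 2 was 9 min training with two identical objects. Peptide was given IV (20 mg/kg) or orally (5, 10, 20 mg/kg) right after training, then IP THC 3 mg/kg or vehicle 30 min later. The 9 min test came 24 h later with one object replaced. Discrimination index = (novel − familiar)/total exploration time; exploration meant the nose oriented within 2 cm of the object. Fisher LSD.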

Series [3] is described as follows: Drug internalization in mouse BEND3 cells by confocal microscopic analysis. It counts as ADME, cell-based. A digest of the protocol:
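bEnd.3 mouse brain endothelial cells were exposed to 5(6)-carboxyfluorescein-labeled peptides and counterstained with Hoechst 33342 and CellMask Deep Red membrane stain. Imaging used point-scanning confocal microscopy with a 63× oil objective, 405 nm excitation for the stains and 488 nm for the peptide.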

For series [4], the system named is Mus musculus. The experiment in a line: Analgesic activity in mouse assessed as pain response at 5 to 20 mg/kg, po pretreated with compound for 30 mins followed by THP addition and measured after 60 mins by hot plate test. It counts as functional, organism-based. Particulars: dose 5-20 mg/kg, time 90.0 min. A digest of the protocol:
as §1

The subject of series [5] is Mus musculus. The experiment in a line: Protection against THP-induced amnesic effect in mouse assessed as reduction in memory impairment at 5 to 20 mg/kg, po pretreated for 30 mins followed by THP addition. In kind it is functional, organism-based. Particulars: dose 5-20 mg/kg. A digest of the protocol: as §2
Series [6] relates to Mus musculus. Nature of the series: Immunogenicity in CD1 mouse at 100 ug administered for 5 consecutive days and booster dose on day 15 measured upto 19 days by ELISA. In kind it is ADME, organism-based. Particulars: in vivo, 456 h, time <=19 day, dose 100 µg. A digest of the protocol:
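Female outbred Hsd:ICR (CD-1) mice (n = 10) got IV peptide 100 μg/dose in PBS + 2% DMSO on 5 consecutive days with a boost on day 15. Controls were KLH conjugate 30 μg (n = 5) and PBS (n = 5). Sera from days 0, 9 and 19 were tested by indirect ELISA on plates coated with peptide-BSA 1 μg/mL, using anti-IgG-HRP, TMB and A450. Titer (log10) = reciprocal of the last dilution above the day-0 serum signal + 2 SD.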

Drawing on ChEMBL document CHEMBL5036309, “Orally Active Peptide Vector Allows Using Cannabis to Fight Pain While Avoiding Side Effects” (J Med Chem, 2021), this text covers inhibition, Activity and Drug uptake for 2 molecules.

Calls of active or inactive are those of the source. Square brackets hold non-standard residues; d marks the D form. Peptide text beside a SMILES is read from it.

Consider `CC[C@@H](C)[C@@H](NC(=O)CNC(=O)[C@@H](C)N)C(=O)N[C@H](CC(C)C)C(=O)N[C@H](CCCCN)C(=O)N[C@H](CCCNC(=N)N)C(=O)N[C@H](Cc1c[nH]c2ccccc12)C(=O)N[C@@H](C(=O)N[C@@H](C(=O)N[C@H](CC(C)C)C(=O)N[C@@H](C(=O)N[C@H](CC(C)C)C(=O)N[C@@H](C(=O)N[C@H](CC(C)C)C(=O)N[C@@H](C(=O)N[C@H](CCCCN)C(N)=O)[C@H](C)O)C(C)C)[C@H](C)CC)C(C)C)C(C)C` (H-[dA]G[dI][dL][dK][dR][dW][dV][dV][dL][dI][dL][dV][dL][dT][dK]-NH2), for which, in the series with HEK293T, the inhibition entry is “Active”. Moreover, the outcome in the series with Mus musculus [1] and in the series on BEND3 was Active. Besides, the result in the series on Mus musculus [2] was inactive. In addition, the Drug uptake result in series [3] is reported as “Active”.
As for `CC[C@@H](C)[C@@H](NC(=O)CNC(=O)[C@@H](C)NC(=O)[C@H](NC(=O)[C@@H](Cc1ccc(O)cc1)NC(=O)[C@@H](C)NC(=O)[C@@H](Cc1ccc(O)cc1)NC(=O)[C@@H](CCSC)NC(=O)[C@@H](Cc1ccc(O)cc1)NC(=O)[C@H](NC(=O)[C@@H](CC(C)C)NC(=O)[C@H](N)Cc1c[nH]c2ccccc12)[C@H](C)CC)C(C)C)C(=O)N[C@H](CC(C)C)C(=O)N[C@H](CCCCN)C(=O)N[C@H](CCCNC(=N)N)C(=O)N[C@H](Cc1c[nH]c2ccccc12)C(N)=O` (H-[dW][dL][dI][dY][dM][dY][dA][dY][dV][dA]G[dI][dL][dK][dR][dW]-NH2), in the series on HEK293T, the inhibition entry was “Active”. Also, the outcome in the series on Mus musculus [1], in the series on Mus musculus [4], in the series on Mus musculus [5], in the series with BEND3 and with Mus musculus [2] was Active. For the same molecule, in the series with Mus musculus [6], the Activity result is recorded as “Non-Toxic”. Moreover, in series [3], the Drug uptake result is given as “Active”.
